Results reported in ChEMBL document CHEMBL5653624 (Biochem Pharmacol, 2016).
Calls of active or inactive are those of the source. The calls are words filed in the database; no cut-off is given here.

How the values were obtained:
Lung [1] = experiment: Antiinflammatory activity in C57bl/6 mouse precision-cut lung slices assessed as upregulation of LPS/IFNgamma-induced IL-1beta gene expression at 1 to 10 uM preincubated for 20 hrs followed by LPS/IFNgamma stimulation and measured after 4 hrs by RT-qPCR analysis relative to control; format: functional; details: dose 1-10 µM; time 24 hrs
Summary of the method: (§1)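 PCLS, 250 μm thick, cut from agarose-filled lungs of male C57bl/6 mice (24–28 g, 8–10 weeks). Three slices per well at 37 °C, 5% CO2. Slices received RGFP966 at 1 and 10 μM final for 20 h, with 10 ng/ml LPS and 10 ng/ml IFNγ stimulation. RNA isolated; RT-qPCR fold change versus LPS/IFNγ control by 2−ΔΔCt. Mean ± SD, n = 3–5.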

Lung [2] = experiment: Antiinflammatory activity in C57bl/6 mouse precision-cut lung slices assessed as down regulation of LPS/IFNgamma-induced IL-12b gene expression at 1 to 10 uM preincubated for 20 hrs followed by LPS/IFNgamma stimulation and measured after 4 hrs by RT-qPCR analysis; format: functional, tissue-based; details: dose 1-10 µM, time 24.0 hrs; summary of the method: as §1
[3] = molecular target: Histone deacetylase 1 (Mus musculus) (UniProt O09106); experiment: Effect on HDAC1 nuclear localization in LPS/IFNgamma-stimulated mouse RAW264.7 cells preincubated for 20 hrs followed by LPS/IFNgamma stimulation and measured after 1 hr by Hoechst staining based confocal laser scanning microscopy; format: cell-based
Sequence of Histone deacetylase 1 (Mus musculus) (O09106 whole entry): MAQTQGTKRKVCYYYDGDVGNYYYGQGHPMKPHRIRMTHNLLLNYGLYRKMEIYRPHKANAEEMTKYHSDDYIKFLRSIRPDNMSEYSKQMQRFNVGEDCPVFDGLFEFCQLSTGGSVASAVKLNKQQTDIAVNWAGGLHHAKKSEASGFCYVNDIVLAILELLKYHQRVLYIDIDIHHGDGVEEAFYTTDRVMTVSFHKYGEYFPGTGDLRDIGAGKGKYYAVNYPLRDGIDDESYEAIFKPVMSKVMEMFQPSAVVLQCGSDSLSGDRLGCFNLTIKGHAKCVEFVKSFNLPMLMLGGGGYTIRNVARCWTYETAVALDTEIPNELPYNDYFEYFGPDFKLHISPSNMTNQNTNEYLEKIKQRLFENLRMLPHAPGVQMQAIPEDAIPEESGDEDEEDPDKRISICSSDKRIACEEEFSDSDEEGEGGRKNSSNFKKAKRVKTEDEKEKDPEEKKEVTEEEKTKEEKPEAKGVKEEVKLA
Summary of the method: (§2)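 RAW 264.7 cells at 20,000 cells/cm2 received 1 μM RGFP966 for 20 h, then 1 h LPS/IFNγ. Fixed in 4% formaldehyde, permeabilized with 0.25% Triton X-100, blocked with 5% BSA. Primary antibodies 2 h at 4 °C, AlexaFluor secondaries 1 h, Hoechst nuclear stain. Confocal imaging at 630×; 4 independent experiments.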

HBE = experiment: Antiinflammatory activity in HBE cells assessed as effect on LPS/IFNgamma-induced iNOS gene expression at 2 uM […] by RT-qPCR analysis; format: functional, cell-based; details: Homo sapiens
Summary of the method: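 HBE cells (passage 73–103) or immortalized hASM cells (2–3 donors, passage 27–35), serum-starved. Then 2 μM RGFP966 for 20 h, with LPS/IFNγ for the last 4 h. Total RNA isolated; RT-qPCR by 2−ΔΔCt, fold change versus LPS/IFNγ control. Mean ± SD of 3–5 independent experiments.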

[4] = molecular target: T1, Histone deacetylase 3 (Mus musculus) (UniProt O88895); experiment: Inhibition of HDAC3 in mouse RAW-Blue cells assessed as reduction in LPS/IFNgamma-induced NF-kappaB p65 transcriptional activity preincubated for 16 hrs followed by LPS/IFNgamma stimulation and measured after 4 hrs by SEAP reporter gene assay; format: cell-based; details: time 20.0 hrs
T1 sequence (whole entry): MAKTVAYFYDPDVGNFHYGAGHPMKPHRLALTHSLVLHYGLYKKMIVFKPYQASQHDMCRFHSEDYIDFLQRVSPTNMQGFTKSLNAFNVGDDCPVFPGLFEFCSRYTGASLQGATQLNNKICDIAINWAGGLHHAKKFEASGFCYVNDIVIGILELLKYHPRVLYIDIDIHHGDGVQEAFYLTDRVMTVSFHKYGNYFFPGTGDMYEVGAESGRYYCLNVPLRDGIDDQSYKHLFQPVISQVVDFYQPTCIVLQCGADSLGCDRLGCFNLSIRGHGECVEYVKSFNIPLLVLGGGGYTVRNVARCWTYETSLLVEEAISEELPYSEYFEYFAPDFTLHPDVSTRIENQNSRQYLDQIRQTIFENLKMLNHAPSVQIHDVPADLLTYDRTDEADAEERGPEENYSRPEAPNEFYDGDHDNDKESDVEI
Summary of the method: (§3)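 RAW-Blue cells (RAW 264.7-derived, stably expressing an NF-κB/AP-1-inducible secreted embryonic alkaline phosphatase) exposed to inhibitor for 20 h total, with 10 ng/ml LPS plus 10 ng/ml IFNγ added for the final 4 h. Supernatant mixed with QUANTI-Blue medium, 37 °C 1–2 h in the dark, absorbance 630 nm; reported as % of control.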

[5] = molecular target: T1, Histone deacetylase 3 (Mus musculus); experiment: Inhibition of HDAC3 in mouse RAW-Blue cells assessed as effect on NF-kappaB p65 transcriptional activity measured after 16 hrs by SEAP reporter gene assay; format: cell-based; summary of the method: as §3
RAW264.7 [6] = experiment: Antiinflammatory activity in LPS/IFNgamma-stimulated mouse RAW264.7 cells assessed as effect on IkappaBalpha expression preincubated for 20 hrs followed by LPS/IFNgamma stimulation and measured after 4 hrs by Western blot analysis; format: functional, cell-based; details: time 24.0 hrs
RAW264.7 [7] = experiment: Antiinflammatory activity in mouse RAW264.7 cells assessed as down regulation of LPS/IFNgamma-induced IL-1beta gene expression at 1 uM preincubated for 20 hrs followed by LPS/IFNgamma stimulation and measured after 4 hrs by RT-qPCR analysis; format: functional, cell-based; details: time 24.0 hrs
Summary of the method: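 RAW 264.7 macrophages in DMEM/10% FBS received 1 μM RGFP966 for 20 h, with LPS/IFNγ for the last 4 h. Washed with cold DPBS, total RNA isolated, integrity checked by 28S/18S. RT-qPCR by comparative Ct (2−ΔΔCt), fold change versus LPS/IFNγ control. Mean ± SD of 3–5 independent experiments.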

[8] = Toxicity in C57bl/6 mouse precision-cut lung slices assessed as effect on tissue viability up to 10 uM measured after 20 hrs by LDH release assay; format: tissue-based
Summary of the method: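 PCLS (250 μm) from male C57bl/6 mice, agarose-filled lungs, washed four times, 3 slices/well at 37 °C 5% CO2; inhibitor at 1 and 10 μM for 20 h. LDH in medium measured on automatic analyzer, expressed relative to maximal release from 3 slices lysed with 1% Triton X-100 (30 min, 37 °C).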

RAW264.7 [9] = experiment: Antiinflammatory activity in LPS/IFNgamma-stimulated mouse RAW264.7 cells assessed as effect on IkappaBalpha mRNA expression preincubated for 20 hrs followed by LPS/IFNgamma stimulation and measured after 4 hrs by RT-qPCR analysis; format: functional, cell-based; details: time 24.0 hrs
[10] = molecular target: T1, Histone deacetylase 3 (Mus musculus); experiment: Inhibition of HDAC3 in mouse RAW264.7 cells assessed as effect on LPS/IFNgamma-induced NF-kappaB p65 nuclear translocation preincubated for 20 hrs followed by LPS/IFNgamma stimulation and measured after 1 hr by Western blot analysis; format: cell-based
Summary of the method: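 After 20 h inhibitor then 1 h LPS/IFNγ, RAW 264.7 cells fractionated into nuclear and cytosolic parts and immunoblotted for NF-κB p65; PARP-1 and β-actin as internal controls; densitometry as fold change versus LPS/IFNγ-treated control; 4 independent experiments, mean ± SD.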

RAW264.7 [11] = experiment: Antiinflammatory activity in LPS/IFNgamma-stimulated mouse RAW264.7 cells assessed as effect on HDAC1 mRNA expression preincubated for 20 hrs followed by LPS/IFNgamma stimulation and measured after 4 hrs by RT-qPCR analysis; format: functional, cell-based; details: time 24.0 hrs
[12] = molecular target: Histone deacetylase 2 (Mus musculus) (UniProt P70288); experiment: Effect on HDAC2 nuclear localization in LPS/IFNgamma-stimulated mouse RAW264.7 cells preincubated for 20 hrs followed by LPS/IFNgamma stimulation and measured after 1 hr by Hoechst staining based confocal laser scanning microscopy; format: cell-based; summary of the method: as §2
Sequence of Histone deacetylase 2 (Mus musculus) (P70288 whole entry): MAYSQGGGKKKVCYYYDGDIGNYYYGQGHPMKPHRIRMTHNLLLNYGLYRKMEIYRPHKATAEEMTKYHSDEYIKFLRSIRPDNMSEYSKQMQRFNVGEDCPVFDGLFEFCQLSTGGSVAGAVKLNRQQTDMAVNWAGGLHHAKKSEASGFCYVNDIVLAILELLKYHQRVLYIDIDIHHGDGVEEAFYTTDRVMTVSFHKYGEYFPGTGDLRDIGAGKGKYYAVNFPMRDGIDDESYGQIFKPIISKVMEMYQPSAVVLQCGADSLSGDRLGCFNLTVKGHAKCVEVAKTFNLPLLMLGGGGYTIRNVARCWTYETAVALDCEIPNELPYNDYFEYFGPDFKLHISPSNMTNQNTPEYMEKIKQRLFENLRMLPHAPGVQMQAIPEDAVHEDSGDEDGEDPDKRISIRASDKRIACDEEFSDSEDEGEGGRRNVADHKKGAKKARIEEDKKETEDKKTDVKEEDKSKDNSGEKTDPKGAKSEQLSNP

With `Nc1cc(F)ccc1NC(=O)/C=C/c1cnn(C/C=C/c2ccccc2)c1` the “fold change (FC)” value (Lung [1]) was >2, the Activity (Lung [2]) was “Active” and the Activity [3] was “inactive”. The Activity (HBE) was “inactive”, the inhibition [4] was “Active” and the inhibition [5] was “inactive”. The Activity (RAW264.7 [6]) was “inactive”, the Activity (RAW264.7 [7]) was “Active” and the Activity [8] was “Non-Toxic”. For the same compound, the Activity (RAW264.7 [9]) was “inactive”, the inhibition [10] was “inactive” and the Activity (RAW264.7 [11]) was “inactive”. For the same compound, the Activity [12] was “inactive”.
